Results on 39 molecules are retold here after ChEMBL document CHEMBL4513216, “Probing the Open Global Health Chemical Diversity Library for Multistage-Active Starting Points for Next-Generation Antimalarials” (ACS Infect Dis, 2020).

The series is described as follows: Toxicity liver stage against HepG2, at 10uM. The series is classed as cell-based. Details: test concentration 10 uM, cell line HepG2-A16-CD81EGFP. As to conditions: human, HepG2-A16-CD81EGFP cells; read-out: INHIBITION
An outline of the steps:
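Uninfected HepG2-A16-CD81EGFP cells, 3 × 10^3 per well, 1536-well, plated on prespotted compound at 10 μM final, parasite-free screening media added to match infected plates; puromycin 10 μM positive, DMSO 0.5% negative; run in parallel with 48 h PbLuc assay at 37 °C, 5% CO2; viability by CellTiter-Glo luminescence, normalized to controls.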
As to `Cc1nc(NC(=O)c2c(-n3cnnn3)sc3c2CCC3)sc1C`, the cytotoxicity at 10 µM was determined as 5.95%.

Take `CCc1cnc(N2CC[C@@H]3CN(C(=O)c4ccco4)CCO[C@@H]3C2)nc1`: the cytotoxicity at 10 µM was 9.22%.

Take `CC(C)CNc1nc2c(cc1C(=O)NCC1CC1)CCNCC2`: the cytotoxicity at 10 µM was -2.79%.

Regarding `CCc1ccc(-c2cc(C(F)(F)F)nc(N3CCC(N)CC3)n2)cc1`, the cytotoxicity at 10 µM was 91.5%.

Consider `Cc1ncc(CN2CCOC(c3ccc(-c4ccccc4F)cn3)C2)s1` (centres undefined), for which the cytotoxicity at 10 µM is -35.7%.

Regarding `Cc1cc(-c2cnc(NCc3ccncc3)nc2C(C)C)on1`, the cytotoxicity at 10 µM came out at 59.7%.

Regarding `CC(C)NC(=O)c1cc(-c2ccc(S(C)(=O)=O)cc2)c2cnn(C)c2n1`, the cytotoxicity at 10 µM turned out to be 8.3%.

On to `Cc1ccccc1CNc1ccc(S(N)(=O)=O)c(C(F)(F)F)c1`, for which the cytotoxicity at 10 µM is 22.2%.

As for `O=C(NCC(=O)N1CCN(c2ccccc2)CC1)c1sccc1C1CC1`, the cytotoxicity at 10 µM was -151%.

For `CCC(C)c1csc(NC(=O)Cc2csc(-c3nnc[nH]3)n2)n1` (centres undefined), the cytotoxicity at 10 µM is -29.6%.

With `COCC1CN(c2ccc(C#N)c(Cl)c2)CCO1` (centres undefined), the cytotoxicity at 10 µM was found to be 4.86%.

On to `Cc1nc(C)c(CNC(=O)N2CCN(c3ccc(Cl)cn3)CC2)s1`, for which the cytotoxicity at 10 µM worked out at 55.8%.

`COC(=O)CSCc1noc(-c2ccc(C)cc2)n1`: the cytotoxicity at 10 µM came out at 4.13%.

Consider `CC(C)N(C)C(=O)c1ccc(CNc2ccncc2Cl)cc1`, for which the cytotoxicity at 10 µM was determined as 55.8%.

On to `CCc1ncc(C(=O)NCCNc2ncnc3sccc23)s1`, for which the cytotoxicity at 10 µM was 49.6%.

As for `c1cc(CNCc2ccnc(N3CCCC3)c2)c2c(c1)OCCCO2`, the cytotoxicity at 10 µM was determined as 26.6%.

As to `CCc1nc(CN2CCCN(c3ncnc4ccsc34)CC2)no1`, the cytotoxicity at 10 µM is 64.5%.

For the molecule `Cc1nc(CN2CCN(c3ncnc4ccccc34)CC2)no1`, the cytotoxicity at 10 µM was 61.5%.

For the molecule `CC(C)(C)OC(=O)N1CCCc2ccc(NCc3cc[nH]c3)cc21`, the cytotoxicity at 10 µM is 34.1%.

As for `CN1CCN(C2CCN(c3ccnc(-c4ccccc4)n3)CC2)C1=O`, the cytotoxicity at 10 µM was 59.7%.

In the case of `COc1cc(CN(C)C(=O)Cc2c(C)nn(C)c2C)ccc1OC(F)F`, the cytotoxicity at 10 µM came out at 39.2%.

With `COc1cc(N2CC[C@@H](O)[C@@H]2Cc2ccccc2)ncn1`, the cytotoxicity at 10 µM is -52.1%.

As for `Clc1ccccc1C1(c2ccnc(C3CCCC3)n2)CCNCC1`, the cytotoxicity at 10 µM was found to be 18.2%.

As for `COc1ccnc(CN2CCCC(CCc3ccc(F)cc3)C2)c1OC` (centres undefined), the cytotoxicity at 10 µM worked out at 50.4%.

On to `Cc1nc(C2CCN(C)CC2)cc(N2CCOc3ccc(Cl)cc3C2)n1`, for which the cytotoxicity at 10 µM is -5.12%.

For `CCOc1ccc2[nH]c(=O)c(CN3CCN(S(N)(=O)=O)CC3)cc2c1`, the cytotoxicity at 10 µM is -6.39%.

In the case of `Cc1cccnc1NCCNC(=O)c1cnc(-c2ccccn2)nc1O`, the cytotoxicity at 10 µM was found to be 26.4%.

With `CCc1nc2c(NCC3COc4ccccc4C3)ncnc2o1` (centres undefined), the cytotoxicity at 10 µM amounted to 10.5%.

Turning to `Cc1cccc2cc(CO)c(N3Cc4cnc(C(C)(C)C)nc4C3)nc12`, the cytotoxicity at 10 µM came out at 10.6%.

Take `CCCC1CCCN(Cc2csc(-c3ncccn3)n2)CC1` (centres undefined): the cytotoxicity at 10 µM was determined as 13.6%.

As to `Cn1ncc(NCc2cccc(OCC(F)(F)F)c2)c(Cl)c1=O`, the cytotoxicity at 10 µM was 22.1%.

For the molecule `Clc1cccc(N[C@H]2CCCN[C@H]2Cc2ccccc2)c1`, the cytotoxicity at 10 µM stood at 89.4%.

Consider `COc1ccc(-c2ccc(C3CNCCO3)nc2)cc1` (centres undefined), for which the cytotoxicity at 10 µM was -8.88%.

With `O=C(N1CCOCC1)[C@@]12CCO[C@@H]1CCN(Cc1cccc(F)c1)C2`, the cytotoxicity at 10 µM was determined as 10.8%.

For `O=c1ccc2c(n1CC1CC1)CCC(NCc1cccs1)C2` (centres undefined), the cytotoxicity at 10 µM was -111%.

As for `Cc1nccc(NCc2cncc3c2CCN(CC2CCOC2)C3)n1` (centres undefined), the cytotoxicity at 10 µM is -41.5%.

`O=C(NCc1cccnc1)[C@@H]1CC[C@@H]2[C@@H](CCN2c2ncccn2)O1`: the cytotoxicity at 10 µM is -68%.

With `Cc1noc([C@H]2C[C@H]3OCC[C@H]3N(C3CCC3)C2)n1`, the cytotoxicity at 10 µM is -129%.

As for `O=C(O)c1c(-c2cncnc2)ncc2c1CCN(Cc1cccnc1)C2`, the cytotoxicity at 10 µM stood at 10.6%.
